Measured values as given in ChEMBL document CHEMBL1141594, “Synthesis, radiosynthesis, and biological evaluation of new proteasome inhibitors in a tumor targeting approach” (J Med Chem, 2008).
pIC50: −log10 of the molar value. Residues, ends and D or L forms follow the SMILES beside them. *: point of attachment. Cbz = O=C(OCc1ccccc1)*

How the values were obtained:
[1] = Growth inhibition of human IPC227F cells after 48 hrs; format: functional
Procedure, shortened: (§1)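 DMEM with 10% fetal calf serum, monolayer culture. 5 × 10³ cells/well seeded and left 24 h at 37 °C, 5% CO₂, humidified. Exposed 48 h to increasing concentrations. Growth measured with Hoechst 33342 dye. IC₅₀ is the mean ± SD of three independent experiments, each in triplicate. Compounds tested as hydrochloride salts.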

B16 = assay: Growth inhibition of mouse B16 cells after 48 hrs; format: functional, cell-based; conditions: B16, 48 h; procedure, shortened: as §1
[2] = Biodistribution in liver of C57/BL6 mouse bearing B16 cells at 0.07 uM, iv; format: ADME, organism-based, C57Bl/6; conditions: read-out: Drug uptake
Procedure, shortened: (§2)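 ¹²⁵I-labelled compound given to C57Bl/6J mice with subcutaneous B16 melanoma. Organs and tissues sampled at 15 min, 30 min, 1 h, 3 h and 6 h post-injection. Radioactivity expressed as % injected dose per unit organ mass. Feces and urine collected over 72 h for elimination.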

[3] = Biodistribution in tumor of C57/BL6 mouse bearing B16 cells assessed as remaining drug level at 0.07 uM, iv after 3 hrs; format: ADME, organism-based, C57Bl/6, Neoplasm; conditions: read-out: Drug uptake; procedure, shortened: as §2
[4] = Biodistribution in tumor of C57/BL6 mouse bearing B16 cells assessed as remaining drug level at 0.07 uM, iv after 6 hrs; format: ADME, organism-based, C57Bl/6, Neoplasm; conditions: read-out: Drug uptake; procedure, shortened: as §2
Mus musculus = assay: Drug metabolism in C57/BL6 mouse bearing B16 cells assessed as elimation in faeces and urine at 0.07 uM, iv after 72 hrs; format: ADME, organism-based, C57Bl/6; conditions: in vivo; procedure, shortened: as §2
[5] = Biodistribution in tumor of C57/BL6 mouse bearing B16 cells at 0.07 uM, iv after 15 mins; format: ADME, organism-based, C57Bl/6, Neoplasm; conditions: read-out: Drug uptake; procedure, shortened: as §2
[6] = Biodistribution in lung of C57/BL6 mouse bearing B16 cells at 0.07 uM, iv; format: ADME, organism-based, C57Bl/6; conditions: read-out: Drug uptake; procedure, shortened: as §2
[7] = Biodistribution in kidney of C57/BL6 mouse bearing B16 cells at 0.07 uM, iv; format: ADME, organism-based, C57Bl/6; conditions: read-out: Drug uptake; procedure, shortened: as §2
[8] = Ratio of biodistribution in tumor to blood in C57/BL6 mouse bearing mouse B16 cells; format: ADME, organism-based, C57Bl/6

SMILES | pIC50 (B16) | tissue uptake at 0.07 µM [2] | pIC50 [1] | further results
CCN(CC)CCNC(=O)c1ccc(C(=O)N[C@@H](CC(C)C)C(=O)N[C@@H](CC(C)C)C(=O)N[C@H](C=O)CC(C)C)c(I)c1 | 5.75 |  | 5.45 | 
CCN(CC)CCNC(=O)c1ccc(C(=O)N[C@@H](CC(C)C)C(=O)N[C@@H](CC(C)C)C(=O)N[C@H](C=O)CC(C)C)cc1 | 5.89 | 5.95 %ID/g | 6.19 | 
CCN(CC)CCNC(=O)c1ccc(C(=O)N[C@@H](CC(C)C)C(=O)N[C@@H](CC(C)C)C(=O)N[C@H](C=O)CC(C)C)c([125I])c1.Cl |  | 8.9 %ID/g |  | tissue uptake at 3 h, 0.07 µM [3]: 1.2 %ID/g; tissue uptake at 6 h, 0.07 µM [4]: 1.2 %ID/g; Activity (Mus musculus): 87%; tissue uptake at 0.25 h, 0.07 µM [5]: 2.7 %ID/g; tissue uptake at 0.07 µM [6]: 16.3 %ID/g; tissue uptake at 0.07 µM [7]: 4.9 %ID/g; Kp [8]: ≥ 1

More lines, in order of rising pIC50 (B16), values ahead:

pIC50 (B16) | tissue uptake at 0.07 µM [2] | SMILES | pIC50 [1] | further results
6.28 |  | CCN(CC)CCNC(=O)c1ccc(C(=O)N[C@@H](CC(C)C)C(=O)N[C@@H](CC(C)C)C(=O)N[C@H](C=O)CC(C)C)c(NNN2CCCC2)c1 | 5.73 | 
7.38 |  | CC(C)C[C@@H](C=O)NC(=O)[C@H](CC(C)C)NC(=O)[C@H](CC(C)C)NC(=O)OCc1ccccc1 (Cbz-Leu-Leu-Leu-aldehyde) | 7.11 | 
7.70 |  | CCN(CC)CCNC(=O)c1ccc(C(=O)N[C@@H](CC(C)C)C(=O)N[C@@H](CC(C)C)C(=O)N[C@H](C=O)CC(C)C)c(/N=N/N2CCCC2)c1 | 6.74 | 
